Calls of active or inactive are those of the source. The rule behind the calls is not given here.
What was measured:
Plasmodium cynomolgi [1] = test: Antimalarial activity against Plasmodium cynomolgi infected in rhesus monkey assessed as infection cure at 0.5 mg/kg administered via stomach tube once daily for 7 days with 2.5 mg of base/kg of chloroquine; format: functional, organism-based; set-up: dose 0.5 mg/kg
Plasmodium cynomolgi [2] = test: Antimalarial activity against Plasmodium cynomolgi infected in rhesus monkey assessed as infection cure at 1 mg/kg administered via stomach tube once daily for 7 days with 2.5 mg of base/kg of chloroquine; format: functional, organism-based; set-up: dose 1 mg/kg
Plasmodium cynomolgi [3] = test: Antimalarial activity against Plasmodium cynomolgi infected in rhesus monkey assessed as time duration between end of treatment and relapse at 1 mg/kg administered via stomach tube once daily for 7 days with 2.5 mg of base/kg of chloroquine1; format: functional
Plasmodium berghei [4] = test: Antimalarial activity against blood schizont stage of Plasmodium berghei infected in mouse assessed as mean survival time at 20 mg/kg (reference value: 6.2 +/- 0.5 days); format: functional
Leishmania donovani = test: Antileishmanial activity against Leishmania donovani infected in hamster; format: functional, organism-based
Plasmodium berghei [5] = test: Antimalarial activity against blood schizont stage of Plasmodium berghei infected in mouse assessed as mean survival time at 320 mg/kg (reference value: 6.2 +/- 0.5 days); format: functional
Plasmodium cynomolgi [6] = test: Antimalarial activity against Plasmodium cynomolgi infected in rhesus monkey assessed as time duration between end of treatment and relapse at 0.5 mg/kg administered via stomach tube once daily for 7 days with 2.5 mg of base/kg of chloroquine1; format: functional
Plasmodium berghei [7] = test: Antimalarial activity against blood schizont stage of Plasmodium berghei infected in mouse assessed as mean survival time at 80 mg/kg (reference value: 6.2 +/- 0.5 days); format: functional
[8] = system: Plasmodium berghei yoelii; test: Antimalarial activity against sporozoite stage of Plasmodium berghei yoelii infected in mouse assessed as survival at 10 mg/kg, sc after 30 days; format: functional, organism-based; set-up: dose 10 mg/kg
Outline: (§1)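 Mice infected with P. berghei yoelii (sporozoite challenge) were dosed on the day of challenge, in groups of five, either orally or subcutaneously at several dose levels. Compound was dissolved or suspended in 0.5% hydroxyethylcellulose–0.1% Tween 80. Prophylactic activity was read as survival of treated mice to 30 days, reported as cures per number treated, with toxic deaths noted.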

[9] = system: Plasmodium berghei yoelii; test: Antimalarial activity against sporozoite stage of Plasmodium berghei yoelii infected in mouse assessed as survival at 2.5 mg/kg, sc after 30 days; format: functional, organism-based; set-up: dose 2.5 mg/kg; outline: as §1
Plasmodium berghei [10] = test: Antimalarial activity against blood schizont stage of Plasmodium berghei infected in mouse assessed as mean survival time at 640 mg/kg (reference value: 6.2 +/- 0.5 days); format: functional
Plasmodium berghei [11] = test: Antimalarial activity against blood schizont stage of Plasmodium berghei infected in mouse assessed as mean survival time at 160 mg/kg (reference value: 6.2 +/- 0.5 days); format: functional
Plasmodium berghei [12] = test: Antimalarial activity against blood schizont stage of Plasmodium berghei infected in mouse assessed as mean survival time at 40 mg/kg (reference value: 6.2 +/- 0.5 days); format: functional
[13] = system: Plasmodium berghei yoelii; test: Antimalarial activity against sporozoite stage of Plasmodium berghei yoelii infected in mouse assessed as survival at 2.5 mg/kg, po after 30 days; format: functional, organism-based; set-up: dose 2.5 mg/kg; outline: as §1
Mus musculus [14] = test: Toxicity in mouse infected with Plasmodium berghei assessed as death at 640 mg/kg after 2 to 5 days; format: organism-based; set-up: dose 640 mg/kg; details: in vivo
Mus musculus [15] = test: Toxicity in mouse infected with Plasmodium berghei assessed as death at 320 mg/kg after 2 to 5 days; format: organism-based; set-up: dose 320 mg/kg; details: in vivo
[16] = system: Plasmodium berghei yoelii; test: Antimalarial activity against sporozoite stage of Plasmodium berghei yoelii infected in mouse assessed as survival at 160 mg/kg, sc after 30 days; format: functional, organism-based; set-up: dose 160 mg/kg; outline: as §1
[17] = system: Plasmodium berghei yoelii; test: Antimalarial activity against sporozoite stage of Plasmodium berghei yoelii infected in mouse assessed as survival at 10 mg/kg, po after 30 days; format: functional, organism-based; set-up: dose 10 mg/kg; outline: as §1
Plasmodium cynomolgi [18] = test: Antimalarial activity against Plasmodium cynomolgi infected in rhesus monkey assessed as infection cure at 0.25 mg/kg administered via stomach tube once daily for 7 days with 2.5 mg of base/kg of chloroquine; format: functional, organism-based; set-up: dose 0.25 mg/kg
Plasmodium cynomolgi [19] = test: Antimalarial activity against Plasmodium cynomolgi infected in rhesus monkey assessed as time duration between end of treatment and relapse at 0.25 mg/kg administered via stomach tube once daily for 7 days with 2.5 mg of base/kg of chloroquine1; format: functional, organism-based; set-up: dose 0.25 mg/kg

Row | SMILES | Activity (Plasmodium cynomolgi [1]) | Activity (Plasmodium cynomolgi [2]) | Time (Plasmodium cynomolgi [3]) | Activity (Leishmania donovani) | Time (Plasmodium cynomolgi [6]) | also measured
1 | COc1cc(NC(C)CCCN)c2nccc(CCCC3CCCCC3)c2c1.O=C(O)/C=C/C(=O)O (stereo unspecified) | inactive | inactive | 8 days | inactive | 6 days | MSD (Plasmodium berghei [4]): 0.3 days; MSD (Plasmodium berghei [5]): 0.9 days; MSD (Plasmodium berghei [7]): 0.4 days
2 | Br.COc1cc(NC(C)CCCN)c2nccc(/C=C/CC3CCCCC3)c2c1 (stereo unspecified) |  |  |  | inactive |  | MSD (Plasmodium berghei [4]): 0.4 days; MSD (Plasmodium berghei [5]): -0.4 days; MSD (Plasmodium berghei [7]): 0.9 days
3 | CCCc1ccnc2c(NC(C)CCCN)cc(OC)cc12.O=C(O)/C=C/C(=O)O (stereo unspecified) | inactive | inactive | 23 days | inactive | 7 days | 
4 | C/C=C/c1ccnc2c(NC(C)CCCN)cc(OC)cc12.O=C(O)/C=C/C(=O)O (stereo unspecified) | inactive | inactive | 18 days | inactive | 8 days | Activity [8]: inactive
5 | CC/C=C/c1ccnc2c(NC(C)CCCN)cc(OC)cc12.O=C(O)/C=C/C(=O)O (stereo unspecified) | inactive | inactive | 10 days | inactive | 6 days | Activity [9]: inactive; MSD (Plasmodium berghei [10]): 10.3 days; MSD (Plasmodium berghei [4]): 3.1 days; MSD (Plasmodium berghei [11]): 7.5 days; MSD (Plasmodium berghei [12]): 5.1 days; Activity [13]: inactive; MSD (Plasmodium berghei [5]): 9.5 days; MSD (Plasmodium berghei [7]): 6.5 days
6 | CC/C(C)=C\c1ccnc2c(NC(C)CCCN)cc(OC)cc12 (stereo unspecified) |  |  |  | inactive |  | 
7 | CCC(C)Cc1ccnc2c(NC(C)CCCN)cc(OC)cc12.O=C(O)/C=C/C(=O)O (stereo unspecified) | inactive | inactive | 9 days | inactive | 7 days | 
8 | COc1cc(NC(C)CCCN)c2nccc(CC3CCCCC3)c2c1.O=C(O)/C=C/C(=O)O (stereo unspecified) | inactive | inactive | 7 days | inactive | 6 days | 
9 | COc1cc(NC(C)CCCN)c2nccc(C=C(C)C)c2c1 (stereo unspecified) |  |  |  | inactive |  | 
10 | COc1cc(NC(C)CCCN)c2nccc(CCC3CCCCC3)c2c1.O=C(O)/C=C/C(=O)O (stereo unspecified) |  |  |  | inactive |  | MSD (Plasmodium berghei [10]): 0.5 days; MSD (Plasmodium berghei [11]): 0.3 days; MSD (Plasmodium berghei [12]): 0.3 days
11 | COc1cc(NC(C)CCCN)c2ncccc2c1 (stereo unspecified) [PRIMAQUINE] |  |  |  |  |  | MSD (Plasmodium berghei [4]): 4 days; MSD (Plasmodium berghei [12]): 5 days; Activity (Mus musculus [14]): Toxic; Activity (Mus musculus [15]): Toxic; MSD (Plasmodium berghei [7]): 9.4 days
12 | COc1cc(NC(C)CCCN)c2nccc(/C=C/C3CCCCC3)c2c1 (stereo unspecified) |  |  |  | inactive |  | Activity [16]: inactive; Activity [8]: inactive; Activity [17]: inactive
13 | CCCCc1ccnc2c(NC(C)CCCN)cc(OC)cc12.O=C(O)/C=C/C(=O)O (stereo unspecified) | inactive | inactive | 22 days | inactive | 5 days | Activity [8]: inactive; Activity [13]: inactive
14 | C/C=C\c1ccnc2c(NC(C)CCCN)cc(OC)cc12.O=C(O)/C=C/C(=O)O (mixture of isomers) | inactive | inactive | 6 days | inactive | 6 days | Activity (Plasmodium cynomolgi [18]): inactive; Activity [13]: inactive; Activity (Plasmodium cynomolgi [19]): inactive
